Measured values reported in ChEMBL document CHEMBL1148966, “Cytotoxic steroidal saponins from Polygonatum zanlanscianense” (J Nat Prod, 2004).
Converted amounts (≈) assume the structure as drawn.

System: HeLa
Test: Cytotoxicity against human HeLa cells after 72 hrs by MTT assay
Format: functional, cell-based
Method in brief: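 HeLa cells in 96-well microplates; viability by MTT colorimetric assay, optical density read at 570 nm on a plate reader; IC50 reported in µg/mL. Cisplatin run as positive control.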

Point of comparison: C[C@H]1[C@H]2[C@H](C[C@H]3[C@@H]4CC=C5C[C@@H](O[C@@H]6O[C@H](CO)[C@H](O[C@@H]7O[C@H](CO)[C@@H](O)[C@H](O)[C@H]7O)[C@H](O)[C@H]6O)CC[C@]5(C)[C@H]4CC(=O)[C@]23C)O[C@]12CC[C@@H](CO[C@@H]1O[C@H](CO)[C@@H](O)[C@H](O)[C@H]1O)CO2, IC50 5.13 mg/L (≈ 5.51 µM). Against it:
- C[C@@H]1CC[C@@]2(OC1)O[C@H]1C[C@H]3[C@@H]4CC=C5C[C@@H](O[C@@H]6O[C@H](CO)[C@@H](O[C@@H]7OC[C@@H](O)[C@@H](O[C@@H]8O[C@@H](C)[C@H](O[C@@H]9O[C@@H](C)[C@H](O)[C@@H](O)[C@H]9O)[C@@H](O)[C@H]8O)[C@@H]7O)[C@H](O)[C@H]6O[C@@H]6O[C@@H](C)[C@H](O)[C@@H](O)[C@H]6O)CC[C@]5(C)[C@H]4CC[C@]3(C)[C@H]1[C@@H]2C [PARISSAPONIN PB] — 1.6-fold lower, 3.14 mg/L (≈ 2.74 µM)
- C[C@@H]1CC[C@@]2(OC1)O[C@H]1C[C@H]3[C@@H]4CC=C5C[C@@H](O[C@@H]6O[C@H](CO)[C@@H](O[C@@H]7OC[C@@H](O)[C@@H](O)[C@@H]7O)[C@H](O)[C@H]6O[C@@H]6O[C@@H](C)[C@H](O)[C@@H](O)[C@H]6O)CC[C@]5(C)[C@H]4CC[C@]3(C)[C@H]1[C@@H]2C — 2.8-fold higher, 14.6 mg/L (≈ 17 µM)
- C[C@@H]1CC[C@@]2(OC1)O[C@H]1C[C@H]3[C@@H]4CC=C5C[C@@H](O[C@@H]6O[C@H](CO)[C@@H](O)[C@H](O)[C@H]6O[C@@H]6O[C@@H](C)[C@H](O)[C@@H](O)[C@H]6O)CC[C@]5(C)[C@H]4CC[C@]3(C)[C@H]1[C@@H]2C [OPHIOPOGONIN C] — within 1.5-fold, 6.23 mg/L (≈ 8.62 µM)
- C[C@H]1[C@H]2[C@H](C[C@H]3[C@@H]4CC=C5C[C@@H](O[C@@H]6O[C@H](CO)[C@H](O[C@@H]7O[C@H](CO)[C@@H](O)[C@H](O)[C@H]7O[C@@H]7O[C@H](CO)[C@@H](O)[C@H](O)[C@H]7O)[C@H](O)[C@H]6O)CC[C@]5(C)[C@H]4CC[C@]23C)O[C@]12CC[C@@H](CO)CO2 — within 1.5-fold, 5.24 mg/L (≈ 5.71 µM)
- C[C@@H]1O[C@@H](O[C@H]2[C@H](O[C@H]3CC[C@@]4(C)C(=CC[C@H]5[C@@H]6C[C@@H]7O[C@]8(CC[C@@H](CO)CO8)[C@@H](C)[C@@H]7[C@@]6(C)CC[C@@H]54)C3)O[C@H](CO)[C@@H](O[C@@H]3O[C@@H](C)[C@H](O)[C@@H](O)[C@H]3O)[C@@H]2O)[C@H](O)[C@H](O)[C@H]1O — within 1.5-fold, 3.62 mg/L (≈ 4.09 µM)
- CC1=CC(=O)CC(C)(C)[C@H]1CC[C@@H](C)O[C@@H]1O[C@H](CO[C@@H]2O[C@H](CO)[C@@H](O)[C@H](O)[C@H]2O)[C@@H](O)[C@H](O)[C@H]1O — 3.9-fold higher, 20.1 mg/L (≈ 37.5 µM)
- C[C@H]1O[C@@H](O[C@H]2CC[C@@]3(C)C(=CC[C@H]4[C@@H]5C[C@@H]6O[C@]7(CC[C@@H](CO[C@@H]8O[C@H](CO)[C@@H](O)[C@H](O)[C@H]8O)CO7)[C@@H](C)[C@@H]6[C@@]5(C)C(=O)C[C@@H]43)C2)[C@H](O)[C@@H](O)[C@H]1O[C@@H]1O[C@H](CO)[C@@H](O)[C@H](O)[C@H]1O [POLYGONATOSIDE A] — within 1.5-fold, 5.06 mg/L (≈ 5.53 µM)
- C[C@H]1O[C@@H](O[C@H]2CC[C@@]3(C)C(=CC[C@H]4[C@@H]5C[C@@H]6O[C@@]7(OC[C@H](CO)C[C@@H]7O)[C@@H](C)[C@@H]6[C@@]5(C)C(=O)C[C@@H]43)C2)[C@H](O)[C@@H](O)[C@H]1O[C@@H]1O[C@H](CO)[C@@H](O)[C@H](O)[C@H]1O [POLYGONATOSIDE C] — within 1.5-fold, 7.45 mg/L (≈ 9.69 µM)
- C[C@@H]1O[C@@H](O[C@H]2[C@H](O)[C@@H](O)[C@H](O[C@H]3CC[C@@]4(C)C(=CC[C@H]5[C@@H]6C[C@@H]7O[C@]8(CC[C@@H](CO[C@@H]9O[C@H](CO)[C@@H](O)[C@H](O)[C@H]9O)CO8)[C@@H](C)[C@@H]7[C@@]6(C)CC[C@@H]54)C3)O[C@@H]2CO)[C@H](O)[C@H](O)[C@H]1O [POLYGONATOSIDE D] — within 1.5-fold, 5.83 mg/L (≈ 6.47 µM)
- C[C@@H]1CC[C@@]2(OC1)O[C@H]1C[C@H]3[C@@H]4CC=C5C[C@@H](O[C@@H]6O[C@H](CO)[C@@H](O)[C@H](O[C@@H]7O[C@H](CO)[C@@H](O)[C@H](O)[C@H]7O)[C@H]6O[C@@H]6O[C@@H](C)[C@H](O)[C@@H](O)[C@H]6O)CC[C@]5(C)[C@H]4CC[C@]3(C)[C@H]1[C@@H]2C [GRACILLIN] — 2.5-fold higher, 12.7 mg/L (≈ 14.4 µM)
